The subject of data set [1] is CEM-SS. Nature of the data set: Concentration inhibiting HIV-1 induced cytopathic effects in human T-lymphoblastic cells(CEM-SS) and essentially halted HIV-1 replication. It is filed as functional, cell-based. The gist of the method: (§1)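 CEM-SS cells kept in phenol-red-free RPMI 1640 with 5% fetal bovine serum, 2 mM L-glutamine and 50 μg/mL gentamicin, seeded at 2.0×10^5 cells/mL. Infected with HIV-1 RF (HTLV-III_RF) or left uninfected. Compound dissolved in DMSO, diluted in medium (final DMSO ≤1%), tested over <0.1 to >10 μM. Incubated 6 days at 37 °C, 5% CO2. Viability read by XTT-tetrazolium; quadruplicate infected wells, duplicate uninfected wells.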

Data set [2] has as its system CEM-SS. The data set is described as follows: Maximum protection of human T-lymphoblastic cells(CEM-SS) from cytopathic effects of HIV-1 by the compound. It counts as functional. Summed up:
as §1
(In general: Cytopathic effects are the visible damage that an infection or toxin causes in cultured cells.)

Data set [3] relates to CEM-SS. Nature of the data set: Potency to inhibit HIV-1 induced cytopathic effects in human T-lymphoblastic cells(CEM-SS) and essentially halted HIV-1 replication. It counts as functional, cell-based. The gist of the method:
as §1

A short description of data set [4]: Apparent in vitro therapeutic induces(TI) of the compound. It is filed as ADME.
The subject of data set [5] is CEM-SS. The data set is described as follows: Inhibition of HIV-1 replication in CEM-SS human lymphoblastoid cells in vitro. It is filed as functional, cell-based. Summed up: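 CEM-SS cells infected with HIV-1 RF and treated with a concentration range for 6 days at 37 °C, 5% CO2 (final DMSO ≤1%). Cell-free supernatant assayed for viral reverse transcriptase activity, p24 antigen and syncytium-forming units. Values expressed as percent of infected, untreated controls; each point is the mean of at least quadruplicate determinations.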

Data set [6] deals with CEM-SS cells (Homo sapiens). Nature of the data set: Cytotoxicity against CEM-SS cells.

For orientation: IC50 means the concentration that gives 50% inhibition. High values mean weaker potency in that assay, low ones greater potency in that assay. In the case of `CCCC1CC(=O)Oc2c(C(=O)C(C)C(C)O)c(O)c3c(c21)OC(C)(C)C=C3` (stereo unspecified) [CALANOLIDE E2], in the data set on CEM-SS [1], the IC50 was determined as 25 µM.
As a reminder, the EC50 is the concentration that produces a half-maximal response. A low value points to an effect from little substance. Compound `CCCc1cc(=O)oc2c3c(c4c(c12)OC(C)(C)C=C4)O[C@H](C)[C@@H](C)[C@@H]3O` [CALANOLIDE A] gave a Max protection with CEM-SS [2] of 100%. For the same compound, the half-inhibitory concentration (IC50) is 20 µM in the data set with CEM-SS [1] and 16 µM in data set [6]. Further, the EC50 with CEM-SS [3] amounted to 0.1 µM; in the data set with CEM-SS [5], 0.08 µM. Besides, the Therapeutic indices in data set [4] stood at 200 TI.
`CCCc1cc(=O)oc2c3c(c4c(c12)OC(C)(C)C=C4)O[C@H](C)[C@@H](C)[C@H]3O` [(+)-CALANOLIDE B] showed a Max protection in the data set on CEM-SS [2] of 100%. Moreover, the IC50 in the data set on CEM-SS [1] came to 15 µM. In the data set with CEM-SS [3], this compound came in with an EC50 of 0.4 µM. Also, the Therapeutic indices in data set [4] stood at 37 TI.
In turn, `CCCc1cc(=O)oc2c3c(c4c(c12)OC(C)(C)C=C4)O[C@H](C)[C@H](C)C3=O` registered an IC50 with CEM-SS [1] of 27 µM.
In turn, `CCCc1cc(=O)oc2c3c(c4c(c12)OC(C)(C)C=C4)O[C@H](C)[C@@H](C)[C@@H]3OC(C)=O` yielded a Max protection with CEM-SS [2] of 100%. Besides, the half-maximal inhibitory concentration (IC50) in the data set with CEM-SS [1] stood at 13 µM. The concentration for a half-maximal effect (EC50) with CEM-SS [3] is 2.7 µM. Besides, the Therapeutic indices in data set [4] is 5 TI.
In the data set with CEM-SS [2], `CCCc1cc(=O)oc2c3c(c4c(c12)OC(C)(C)C=C4)O[C@H](C)[C@H](C)[C@@H]3O` [CALANOLIDE C] showed a Max protection of 30%. The compound also displayed an IC50 with CEM-SS [1] of 30 µM.
In the data set on CEM-SS [1], `CCCc1cc(=O)oc2c3c(c4c(c12)OC(C)(C)C=C4)O[C@H](C)[C@@H](C)[C@@H]3OC` gave an IC50 of 21 µM.
Compound `CCCc1cc(=O)oc2c3c(c4c(c12)OC(C)(C)C=C4)O[C@H](C)[C@@H](C)[C@H]3OC` came in with a Max protection in the data set on CEM-SS [2] of 35%. For the same compound, it took 19 µM to reach half-maximal inhibition in the data set with CEM-SS [1] (IC50).

For the origin of these results see ChEMBL document CHEMBL1125492, “The calanolides, a novel HIV-inhibitory class of coumarin derivatives from the tropical rainforest tree, Calophyllum lanigerum” (J Med Chem, 1992).
